Calls of active or inactive are those of the source.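 Rule for the calls, unless noted: active = primary screen active whose calcium signal fell more than 3 SD beyond the full-serotonin control mean in both duplicate plates; inactive = the rest.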

System in one experiment: not listed separately
As to the kind of experiment: serotonin-gated TRPC4 signal block – cell-based, second counter screen, HEK293 TRPC4/5HT1a, Fluo-4, counter-screen for TRPC4 inhibitor project, confirmation (AID 434978).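 For outcome: serotonin given first at submaximal then at maximal dose after compound preincubation.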 The following applies: Fluo-4 calcium flux, at 10 µM, serotonin added to trigger calcium flux; hits give high values. The gist of the method: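 Times: 110 s each for compound, submaximal and ECmax serotonin; Assay system: TRPC4/5HT1a HEK293 cells; Also added: serotonin, a submaximal addition followed by a maximal (ECmax) addition; Replicates: each compound tested on duplicate plates; Measured by: Fluo-4 calcium fluorescence.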
For the molecule `Fc1ccc(-c2nnc(CN3CCN(c4ncc(C(F)(F)F)cc4Cl)CC3)o2)cc1`, the outcome was inactive.

With `CCN1CCN(c2ccc(S(=O)(=O)N3CCCCC3)cc2NC(=O)COc2ccccc2)CC1`, the result was inactive.

Take `CC1CC(C)CN(CCCNC(=O)c2nn(C)c3c2CS(=O)(=O)c2ccccc2-3)C1` (stereo not drawn): the result was inactive.

With `Cc1ccc(/C=N\NC(=O)C2COc3cc4ccccc4cc3O2)o1` (stereo not drawn), the result was inactive.

Regarding `Cc1cccc(C)c1OCC(O)CN` (stereo not drawn), the result was inactive.

Consider `CCn1cc(CN2CCCC(C(=O)Nc3ccc(-c4nc5ccccc5[nH]4)cc3)C2)c(C)n1` (stereo not drawn), for which the result was inactive.

Turning to `CC(C)(C)c1cc(Cl)ccc1OCCn1ccnc1`, the outcome was inactive.

On to `CC(C)c1ccc(NC(=S)N(C)CCc2ccccn2)cc1`, for which the result was inactive.

Regarding `CCCC(=O)NC(C)C(c1cccs1)N1CCN(c2ccccc2)CC1` (stereo not drawn), the result was inactive.

As to `Cc1ccc2oc(=O)c3cnn(CC(=O)NC4CCN(Cc5ccccc5)CC4)c3c2c1`, the result was inactive.

On to `O=C(CCc1ccccc1)NNC(=S)NC(=O)c1ccc(Cl)cc1`, for which the result was inactive.

For the molecule `C=CCn1c(CCNC(=O)c2ccco2)nc2ccccc21`, the result was inactive.

Regarding `Cc1sc2nc(CSc3ccccc3)nc(NCCN(C)C)c2c1C`, the outcome was inactive.

As to `O=C(CNS(=O)(=O)c1ccc2ccccc2c1)NCCc1ccccn1`, the outcome was inactive.

Take `COc1ccc(-c2cc(C#N)nc(N3CCNCC3)n2)cc1`: the outcome was inactive.

Regarding `Cc1ccc(C)c(OCCCCn2ccnc2)c1`, the outcome was inactive.

Regarding `CCCN(CCC)CCNC(=S)Nc1ccc2nc3n(c(=O)c2c1)CCCCC3`, the result was inactive.

On to `Cc1cccc(NC(=S)NCC(c2cccnc2)N(C)C)c1` (stereo not drawn), for which the result was inactive.

Consider `COc1ccc(/C=C/CN2CCCC(C(=O)c3ccc(OC)c(F)c3)C2)cc1` (stereo not drawn), for which the outcome was inactive.

`Cc1sc2ncnc(NC3CCN(Cc4ccccc4)CC3)c2c1C`: the result was inactive.

As for `CCCCN(CC)CCNC(=O)c1cc2c(C)nc3ccccc3c2o1`, the result was inactive.

Regarding `O=C(NCCc1ccccn1)c1ccc(OC2CCN(CCc3ccccc3)CC2)cc1`, the result was inactive.

As for `Cc1ccccc1NC(=S)NCCc1ccccn1`, the outcome was inactive.

For orientation: inhibition means the percentage by which the read-out fell short of the control. Regarding `NCCCn1c(C(=O)c2cc(Cl)c(N)c(Cl)c2)c2ccccc2[n+]1[O-]`, the inhibition is 14% (active).

Regarding `COc1ccc(-c2nn(-c3ccccc3)cc2CNCc2cccnc2)c(F)c1`, the outcome was inactive.

On to `Cc1onc(-c2ccccc2)c1C(=O)NC(=S)NNC(=O)c1ccco1`, for which the outcome was inactive.

For `COc1ccc(C(CNC(=O)c2ccc(S(=O)(=O)N(C)C)cc2)N(C)C)cc1` (stereo not drawn), the outcome was inactive.

As for `CCN1C(=O)c2cccc3c(S(=O)(=O)Nc4ccccc4OC)ccc1c23`, the outcome was inactive.

As for `CCOC(=O)C1CCCN(C(c2ccccn2)c2c(C)[nH]c3ccccc23)C1` (stereo not drawn), the outcome was inactive.

In the case of `COC(=O)c1ccccc1N=Nc1c(N)[nH][nH]c1=O`, the outcome was inactive.

As for `COc1ccc(C(CNCC(=O)Nc2ccccc2F)N(C)C)cc1` (stereo not drawn), the outcome was inactive.

For the molecule `CCOC(=O)C1(CCOc2ccccc2)CCN(Cc2cnc(C)s2)CC1`, the outcome was inactive.

Consider `O=C(c1sc2ccccc2c1Cl)N(Cc1ccco1)C1CCS(=O)(=O)C1` (stereo not drawn), for which the result was inactive.

On to `CCCCN(C)CCCNC(=O)CN1N=C(c2ccc(Cl)cc2)CCC1=O`, for which the result was inactive.

For `CN(C)CCCN(C(=O)c1ccc(C(=O)c2ccccc2)cc1)c1nc2ccc(F)cc2s1`, the outcome was inactive.

As for `CN(CCc1nc2ccc(Cl)cc2[nH]1)Cc1nc(CC2CC2)no1`, the outcome was inactive.

In the case of `Fc1ccc(C(c2nnnn2Cc2cccs2)N2CCN(C3CCCCC3)CC2)cc1` (stereo not drawn), the outcome was inactive.

On to `COc1ccc(C2Nc3ccccc3C(=O)N2Cc2ccco2)cc1COc1ccc(NC(C)=O)cc1` (stereo not drawn), for which the result was inactive.

`O=C(NCCCN1CCN(CCCNC(=O)c2ccc3c(c2)OCO3)CC1)c1ccc2c(c1)OCO2`: the outcome was inactive.

The next experiment relates to TRPC4 (mouse), co-expressed with 5HT1a in HEK293. As to the kind of experiment: enhancement of serotonin-evoked TRPC4 response – cell-based, second counter screen, HEK293 TRPC4/5HT1a, Fluo-4, counter-screen for TRPC4 potentiator project, confirmation (AID 434979;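 active = signal rise over 3 SD above mean of control wells given weak agonist, in both repeats and first screen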). The following applies: Fluo-4 calcium flux, at 10 µM, serotonin added at its EC20 dose; hits give high values. In general terms: A counterscreen serves to expose hits that act by an unwanted route or on another target.
On to `Fc1ccc(-c2nnc(CN3CCN(c4ncc(C(F)(F)F)cc4Cl)CC3)o2)cc1`, for which the outcome was inactive.

For `CCN1CCN(c2ccc(S(=O)(=O)N3CCCCC3)cc2NC(=O)COc2ccccc2)CC1`, the result was inactive.

On to `CC1CC(C)CN(CCCNC(=O)c2nn(C)c3c2CS(=O)(=O)c2ccccc2-3)C1` (stereo not drawn), for which the result was inactive.

As for `Cc1ccc(/C=N\NC(=O)C2COc3cc4ccccc4cc3O2)o1` (stereo not drawn), the outcome was inactive.

Take `Cc1cccc(C)c1OCC(O)CN` (stereo not drawn): the result was inactive.

As to `CCn1cc(CN2CCCC(C(=O)Nc3ccc(-c4nc5ccccc5[nH]4)cc3)C2)c(C)n1` (stereo not drawn), the result was inactive.

In the case of `CC(C)(C)c1cc(Cl)ccc1OCCn1ccnc1`, the potentiation is 14.1% (active).

In the case of `CC(C)c1ccc(NC(=S)N(C)CCc2ccccn2)cc1`, the outcome was inactive.

As for `CCCC(=O)NC(C)C(c1cccs1)N1CCN(c2ccccc2)CC1` (stereo not drawn), the outcome was inactive.

As for `Cc1ccc2oc(=O)c3cnn(CC(=O)NC4CCN(Cc5ccccc5)CC4)c3c2c1`, the result was inactive.

Take `O=C(CCc1ccccc1)NNC(=S)NC(=O)c1ccc(Cl)cc1`: the outcome was inactive.

As for `C=CCn1c(CCNC(=O)c2ccco2)nc2ccccc21`, the result was inactive.

As to `Cc1sc2nc(CSc3ccccc3)nc(NCCN(C)C)c2c1C`, the outcome was inactive.

As for `O=C(CNS(=O)(=O)c1ccc2ccccc2c1)NCCc1ccccn1`, the result was inactive.

Consider `COc1ccc(-c2cc(C#N)nc(N3CCNCC3)n2)cc1`, for which the outcome was inactive.

For the molecule `Cc1ccc(C)c(OCCCCn2ccnc2)c1`, the outcome was inactive.

As for `CCCN(CCC)CCNC(=S)Nc1ccc2nc3n(c(=O)c2c1)CCCCC3`, the outcome was inactive.

For the molecule `Cc1cccc(NC(=S)NCC(c2cccnc2)N(C)C)c1` (stereo not drawn), the result was inactive.

Consider `COc1ccc(/C=C/CN2CCCC(C(=O)c3ccc(OC)c(F)c3)C2)cc1` (stereo not drawn), for which the result was inactive.

In the case of `Cc1sc2ncnc(NC3CCN(Cc4ccccc4)CC3)c2c1C`, the outcome was inactive.

For `CCCCN(CC)CCNC(=O)c1cc2c(C)nc3ccccc3c2o1`, the result was inactive.

Take `O=C(NCCc1ccccn1)c1ccc(OC2CCN(CCc3ccccc3)CC2)cc1`: the outcome was inactive.

As to `Cc1ccccc1NC(=S)NCCc1ccccn1`, the result was inactive.

With `NCCCn1c(C(=O)c2cc(Cl)c(N)c(Cl)c2)c2ccccc2[n+]1[O-]`, the outcome was inactive.

For the molecule `COc1ccc(-c2nn(-c3ccccc3)cc2CNCc2cccnc2)c(F)c1`, the outcome was inactive.

Consider `Cc1onc(-c2ccccc2)c1C(=O)NC(=S)NNC(=O)c1ccco1`, for which the outcome was inactive.

`COc1ccc(C(CNC(=O)c2ccc(S(=O)(=O)N(C)C)cc2)N(C)C)cc1` (stereo not drawn): the outcome was inactive.

Take `CCN1C(=O)c2cccc3c(S(=O)(=O)Nc4ccccc4OC)ccc1c23`: the result was inactive.

Take `CCOC(=O)C1CCCN(C(c2ccccn2)c2c(C)[nH]c3ccccc23)C1` (stereo not drawn): the result was inactive.

For the molecule `COC(=O)c1ccccc1N=Nc1c(N)[nH][nH]c1=O`, the potentiation was 46.3% (active).

Regarding `COc1ccc(C(CNCC(=O)Nc2ccccc2F)N(C)C)cc1` (stereo not drawn), the outcome was inactive.

Consider `CCOC(=O)C1(CCOc2ccccc2)CCN(Cc2cnc(C)s2)CC1`, for which the outcome was inactive.

In the case of `O=C(c1sc2ccccc2c1Cl)N(Cc1ccco1)C1CCS(=O)(=O)C1` (stereo not drawn), the result was inactive.

On to `CCCCN(C)CCCNC(=O)CN1N=C(c2ccc(Cl)cc2)CCC1=O`, for which the potentiation is 21.3% (active).

For `CN(C)CCCN(C(=O)c1ccc(C(=O)c2ccccc2)cc1)c1nc2ccc(F)cc2s1`, the outcome was inactive.

Regarding `CN(CCc1nc2ccc(Cl)cc2[nH]1)Cc1nc(CC2CC2)no1`, the result was inactive.

`Fc1ccc(C(c2nnnn2Cc2cccs2)N2CCN(C3CCCCC3)CC2)cc1` (stereo not drawn): the outcome was inactive.

Turning to `COc1ccc(C2Nc3ccccc3C(=O)N2Cc2ccco2)cc1COc1ccc(NC(C)=O)cc1` (stereo not drawn), the result was inactive.

Regarding `O=C(NCCCN1CCN(CCCNC(=O)c2ccc3c(c2)OCO3)CC1)c1ccc2c(c1)OCO2`, the result was inactive.

Source of the values: PubChem BioAssay.
